# Experimental data as given in ChEMBL document CHEMBL1157197, “Design, synthesis and trypanocidal activity of lead compounds based on inhibitors of parasite glycolysis” (Bioorg Med Chem, 2008).
# Assays:
# [1] = target: T1, Pyruvate kinase (Leishmania mexicana) (UniProt Q27686); assay: Inhibition of Leishmania mexicana pyruvate kinase assessed as enzyme residual activity at 5 mM
# T1 sequence (whole entry): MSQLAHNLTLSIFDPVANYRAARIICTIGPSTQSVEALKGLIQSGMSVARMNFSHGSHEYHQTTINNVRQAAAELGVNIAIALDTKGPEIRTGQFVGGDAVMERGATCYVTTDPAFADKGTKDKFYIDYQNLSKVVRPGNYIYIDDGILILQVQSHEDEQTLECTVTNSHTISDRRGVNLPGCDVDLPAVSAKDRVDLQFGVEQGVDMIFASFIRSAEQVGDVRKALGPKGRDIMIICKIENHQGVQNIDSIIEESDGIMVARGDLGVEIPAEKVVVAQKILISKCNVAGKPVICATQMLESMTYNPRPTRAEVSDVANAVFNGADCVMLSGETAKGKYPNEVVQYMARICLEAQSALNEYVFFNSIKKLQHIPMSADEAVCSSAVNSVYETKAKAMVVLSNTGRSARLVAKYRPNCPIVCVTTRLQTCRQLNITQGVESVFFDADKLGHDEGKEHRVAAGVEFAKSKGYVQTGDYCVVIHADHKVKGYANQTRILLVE
# Pyruvate kinase = target: T2, Pyruvate kinase (Leishmania mexicana, UniProt Q27686); assay: Inhibition of Leishmania mexicana pyruvate kinase
# T2 sequence (Q27686 whole entry): T1 sequence (whole entry)
# [2] = target: T3, ATP-dependent 6-phosphofructokinase (Trypanosoma brucei) (UniProt O15648); assay: Inhibition of Trypanosoma brucei phosphofructokinase assessed as enzyme residual activity at 5 mM
# T3 sequence (whole entry): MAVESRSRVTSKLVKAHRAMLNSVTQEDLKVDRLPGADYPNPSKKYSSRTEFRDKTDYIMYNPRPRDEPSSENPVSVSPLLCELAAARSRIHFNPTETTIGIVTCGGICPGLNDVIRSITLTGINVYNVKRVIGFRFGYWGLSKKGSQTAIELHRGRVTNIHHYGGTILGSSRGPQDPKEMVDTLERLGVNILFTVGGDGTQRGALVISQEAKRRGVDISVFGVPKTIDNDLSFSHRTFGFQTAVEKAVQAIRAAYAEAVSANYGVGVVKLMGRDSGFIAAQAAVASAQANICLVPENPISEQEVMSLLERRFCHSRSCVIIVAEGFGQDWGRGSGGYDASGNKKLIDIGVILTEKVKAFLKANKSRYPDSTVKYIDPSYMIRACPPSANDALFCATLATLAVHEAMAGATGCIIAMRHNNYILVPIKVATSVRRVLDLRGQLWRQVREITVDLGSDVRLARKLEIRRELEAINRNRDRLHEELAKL
# [3] = target: T3, ATP-dependent 6-phosphofructokinase (Trypanosoma brucei); assay: Inhibition of Trypanosoma brucei phosphofructokinase assessed as enzyme residual activity at 1 mM
# Trypanosoma brucei = assay: Antiparasitic activity against Trypanosoma brucei strain 427; type: functional; details: read-out: ED50 (the source's name)
# Summary of the method: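 Cultured bloodstream-form Trypanosoma brucei brucei strain 427 exposed to compounds in vitro; ED50 reported.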
# [4] = target: T4, ATP-dependent 6-phosphofructokinase (Trypanosoma brucei, UniProt O15648); assay: Inhibition of Trypanosoma brucei phosphofructokinase
# T4 sequence (O15648 whole entry): T3 sequence (whole entry)
SMILES,Activity [1],Activity [2],further results
O=C(Nc1cccc([N+](=O)[O-])c1)[C@H]1O[C@H](CNC2CCCCCC2)[C@@H](O)[C@@H]1O,7.6%,,IC50 (Pyruvate kinase): 0.053 mM
OC[C@H]1O[C@H](CNC2Cc3ccccc3C2)[C@@H](O)[C@@H]1O,49%,33%,
OC[C@@H](Cc1ccccc1)NC[C@H]1O[C@H](CO)[C@@H](O)[C@@H]1O,97%,77%,
C[C@H](NC[C@H]1O[C@H](CO)[C@@H](O)[C@@H]1O)c1ccc2ccccc2c1,30%,,IC50 (Pyruvate kinase): 1.5 mM
Cc1ccc(CNC[C@H]2O[C@H](CO)[C@@H](O)[C@@H]2O)cc1,90%,73%,
COc1ccc([C@H](C)NC[C@H]2O[C@H](CO)[C@@H](O)[C@@H]2O)cc1,22%,,IC50 (Pyruvate kinase): 3.5 mM
OC[C@H]1O[C@H](CNC2CCCCCCC2)[C@@H](O)[C@@H]1O,57%,64%,
OC[C@H]1O[C@H](CN[C@H]2c3ccccc3C[C@H]2O)[C@@H](O)[C@@H]1O,103%,52%,
O=C(Nc1ccc([N+](=O)[O-])cc1)[C@H]1O[C@H](CNC2CCCCCC2)[C@@H](O)[C@@H]1O,12.5%,,
CC(C)CCCC(C)NC[C@H]1O[C@H](CO)[C@@H](O)[C@@H]1O (stereo partly drawn),80%,87%,
OCCC(NC[C@H]1O[C@H](CO)[C@@H](O)[C@@H]1O)c1ccccc1 (stereo partly drawn),85%,47%,
O=C(NCc1ccccc1)[C@H]1O[C@H](CNCc2ccc(Cl)c(Cl)c2)[C@@H](O)[C@@H]1O,,,Activity [3]: 4%
O=C(Nc1ccccc1)[C@H]1O[C@H](CNC2CCCCCC2)[C@@H](O)[C@@H]1O,24.8%,,
OC[C@H]1O[C@H](CNC2CCCc3ccccc32)[C@@H](O)[C@@H]1O (stereo partly drawn),36%,62%,IC50 (Pyruvate kinase): 1.2 mM; EC50 (Trypanosoma brucei): 830 µM
CC(C)[C@H](C)NC[C@H]1O[C@H](CO)[C@@H](O)[C@@H]1O,26%,49%,IC50 (Pyruvate kinase): 2.3 mM
C[C@@H](NC[C@H]1O[C@H](CO)[C@@H](O)[C@@H]1O)c1ccc2ccccc2c1,34%,33%,IC50 (Pyruvate kinase): 1.5 mM
OC[C@H]1O[C@H](CNC2CCCCC2)[C@@H](O)[C@@H]1O,83%,69%,
CC(C)C[C@H](CO)NC[C@H]1O[C@H](CO)[C@@H](O)[C@@H]1O,86%,52%,
CC(CCc1ccccc1)NC[C@H]1O[C@H](CO)[C@@H](O)[C@@H]1O (stereo partly drawn),95%,73%,
OC[C@H]1O[C@H](CNCc2ccc(Cl)cc2Cl)[C@@H](O)[C@@H]1O,,58%,
O=C(Nc1cccc([N+](=O)[O-])c1)[C@H]1O[C@H](CNCc2ccc(Cl)c(Cl)c2)[C@@H](O)[C@@H]1O,,,Activity [3]: 1.7%
OC[C@H]1O[C@H](CNCc2cccc(Cl)c2)[C@@H](O)[C@@H]1O,88%,85%,

SMILES,Activity [1],Activity [2],further results
OC[C@H]1O[C@H](CNCc2ccccc2F)[C@@H](O)[C@@H]1O,42%,63%,
O=C(Nc1ccc([N+](=O)[O-])cc1)[C@H]1O[C@H](CNCc2ccc(Cl)c(Cl)c2)[C@@H](O)[C@@H]1O,,,Activity [3]: 0.8%
OC[C@H]1O[C@H](CN[C@@H]2C[C@@H]3CC[C@@H]2C3)[C@@H](O)[C@@H]1O,47%,,
COc1ccc([C@@H](C)NC[C@H]2O[C@H](CO)[C@@H](O)[C@@H]2O)cc1,25%,,IC50 (Pyruvate kinase): 0.9 mM
CC(C)C[C@@H](CO)NC[C@H]1O[C@H](CO)[C@@H](O)[C@@H]1O,73%,64%,
OC[C@H]1O[C@H](CNCc2ccccc2Cl)[C@@H](O)[C@@H]1O,71%,65%,
CC(CCCC(C)(C)O)NC[C@H]1O[C@H](CO)[C@@H](O)[C@@H]1O (stereo partly drawn),125%,58%,
OC[C@H]1O[C@H](CN[C@@H]2c3ccccc3C[C@@H]2O)[C@@H](O)[C@@H]1O,60%,57%,
OC[C@H]1O[C@H](CNC2CCCCCC2)[C@@H](O)[C@@H]1O,19%,63%,IC50 (Pyruvate kinase): 0.071 mM; EC50 (Trypanosoma brucei): 1880 µM
O=C(Nc1ccccc1)[C@H]1O[C@H](CNCc2ccc(Cl)c(Cl)c2)[C@@H](O)[C@@H]1O,,,Activity [3]: 5.5%
Cc1cccc(CNC[C@H]2O[C@H](CO)[C@@H](O)[C@@H]2O)c1,89%,61%,
OC[C@H]1O[C@H](CNC2CCc3ccccc32)[C@@H](O)[C@@H]1O (stereo partly drawn),86%,41%,
OC[C@H]1O[C@H](CNCc2cccc(F)c2)[C@@H](O)[C@@H]1O,100%,57%,
OCC(Cc1ccccc1)NC[C@H]1O[C@H](CO)[C@@H](O)[C@@H]1O (stereo partly drawn),59%,47%,
C[C@@H](NC[C@H]1O[C@H](CO)[C@@H](O)[C@@H]1O)c1ccc(F)cc1,53%,,
CC(NC[C@H]1O[C@H](CO)[C@@H](O)[C@@H]1O)C(O)c1ccccc1 (stereo partly drawn),80%,64%,
Cc1ccc(CNC[C@H]2O[C@H](CO)[C@@H](O)[C@@H]2O)cc1C,85%,59%,
C[C@@H](NC[C@H]1O[C@H](CO)[C@@H](O)[C@@H]1O)c1ccc(Cl)cc1,84%,,
OC[C@H]1O[C@H](CNC2CCCC2)[C@@H](O)[C@@H]1O,52%,87%,IC50 (Pyruvate kinase): 4.1 mM
OC[C@H]1O[C@H](CN[C@H]2C[C@@H]3CC[C@@H]2C3)[C@@H](O)[C@@H]1O,19%,40%,IC50 (Pyruvate kinase): 1.5 mM
OC[C@H](Cc1ccccc1)NC[C@H]1O[C@H](CO)[C@@H](O)[C@@H]1O,72%,83%,
C[C@H](NC[C@H]1O[C@H](CO)[C@@H](O)[C@@H]1O)c1ccc(F)cc1,36%,,

SMILES,Activity [1],Activity [2],further results
CC(C)CCC(C)NC[C@H]1O[C@H](CO)[C@@H](O)[C@@H]1O (stereo partly drawn),115%,44%,
Cc1ccc(CNC[C@H]2O[C@H](CO)[C@@H](O)[C@@H]2O)c(C)c1,103%,87%,
O=C(NC1CCCCCC1)[C@H]1O[C@H](CNC2CCCCCC2)[C@@H](O)[C@@H]1O,1.9%,,IC50 (Pyruvate kinase): 0.026 mM
OC[C@H]1O[C@H](CNCc2cccc(C(F)(F)F)c2)[C@@H](O)[C@@H]1O,105%,46%,
CCCC(C)NC[C@H]1O[C@H](CO)[C@@H](O)[C@@H]1O (stereo partly drawn),26%,70%,IC50 (Pyruvate kinase): 2.5 mM
OC[C@H]1O[C@H](CNC2CCC2)[C@@H](O)[C@@H]1O,43%,54%,IC50 (Pyruvate kinase): 4.3 mM
O=C(NCc1ccc(Cl)c(Cl)c1)[C@H]1O[C@H](CNC2CCCCCC2)[C@@H](O)[C@@H]1O,,,IC50 [4]: 49 µM; Activity [3]: 0.4%
OC[C@H]1O[C@H](CNCc2ccc(Cl)cc2)[C@@H](O)[C@@H]1O,81%,65%,
OC[C@H]1O[C@H](CNCc2ccc(-c3ccccc3)cc2)[C@@H](O)[C@@H]1O,,75%,
Cc1ccc(C)c(CNC[C@H]2O[C@H](CO)[C@@H](O)[C@@H]2O)c1,,69%,
C[C@H](NC[C@H]1O[C@H](CO)[C@@H](O)[C@@H]1O)c1ccc(Cl)cc1,58%,,
CCCCCCNC[C@H]1O[C@H](CO)[C@@H](O)[C@@H]1O,40%,,EC50 (Trypanosoma brucei): 400 µM
CCC(CO)NC[C@H]1O[C@H](CO)[C@@H](O)[C@@H]1O (stereo partly drawn),90%,36%,
COC[C@H](C)NC[C@H]1O[C@H](CO)[C@@H](O)[C@@H]1O,82%,35%,
O=C(NCc1ccccc1)[C@H]1O[C@H](CNC2CCCCCC2)[C@@H](O)[C@@H]1O,11.5%,,
Cc1ccccc1CNC[C@H]1O[C@H](CO)[C@@H](O)[C@@H]1O,100%,68%,
OC[C@H]1O[C@H](CNCc2ccc(F)cc2)[C@@H](O)[C@@H]1O,107%,59%,
CC(C)[C@@H](C)NC[C@H]1O[C@H](CO)[C@@H](O)[C@@H]1O,86%,51%,
CC[C@@H](C)NC[C@H]1O[C@H](CO)[C@@H](O)[C@@H]1O,28%,,
C=CCNC(=O)[C@H]1O[C@H](CNC2CCCCCC2)[C@@H](O)[C@@H]1O,19.1%,,
OC[C@H]1O[C@H](CNC(c2ccccc2)c2ccccc2)[C@@H](O)[C@@H]1O,89%,30%,
